Here are results for 14 compounds from PubChem BioAssay.

Each structure is given as a SMILES string. Activity calls are given as the source filed them.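 How the source made its calls, unless noted: active means NADPH fluorescence slope more negative than the mean of all samples by about 3 SD, 99.7% confidence; inactive means the rest.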

Assay [1] can be described thus: inhibitors of TNFa-induced NFkB p65 translocation, primary screen, imaging, HUVEC, MLSMR starter and 10KST1 sets (AID 438;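 active means inhibition above 20% together with a positive visual image hit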;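 further: compound added about 3h40 before a 20 min TNFalpha stimulation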;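 on inhibition: signal is the nuclear over cytoplasmic p65 intensity ratio per well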). To be noted: HUVEC TNFa-induced p65 nuclear translocation; cell count: measured here: nuclei count (cytotoxicity indicator), at 2.08 µM; inhibition: at 2 µM, stronger effect = higher value, 0% TNFa-plus-vehicle, 100% no-TNFa wells.
The nature of assay [2]: inhibitors of mutant huntingtin aggregation, primary screen, imaging, exon1htt(103Q)mCFP cells, high-content imaging (AID 483;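 active means visual image review flags a hit and inhibition of aggregation exceeds 20%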;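 further: compound exposure lasted 3 days before fixation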;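 on nuclei count: percent of the per-plate median nuclei count of sample wells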). The note with it: exon1htt(103Q)mCFP cell line, aggregate imaging, at 2 µM; inhibition of aggregation: stronger effect = higher value; nuclei count: measured here: cell count, toxicity.
The nature of assay [3]: inhibitors of E-selectin induction by TNFa, primary screen, imaging, HUVEC, immunofluorescence, MLSMR starter and 10KST1 sets (AID 487;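 active means visually confirmed hit in the image check and inhibition above 20%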;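 on inhibition: signal is fraction of cell area covered by stained E-selectin grains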;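 on nuclei count: 100% = median nuclei count of all wells on the same plate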). To be noted: HUVEC TNFalpha-induced E-selectin immunofluorescence imaging, at 2 µM; inhibition: stronger effect = higher value; nuclei count: measured here: cell number, toxicity.
The target in assay [4] is Voltage-gated potassium channel subunit beta-2 (Rattus norvegicus) (UniProt P62483). The assay can be described thus: KvBeta enzyme negative modulators, primary screen, biochemical, NADPH fluorescence (AID 622;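 active means fluorescence slope higher than the sample average by over 3 SD, cut at about -0.22 in these data, passing the limit was not always enough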;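 further: slope of raw intensity against log time taken from 70 to 1610 s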). To be noted: recombinant KvBeta, 4-cyanobenzaldehyde reduction, at 10 µM, stronger effect = higher value.
For assay [5] the target is unchanged. In words: KvBeta positive modulators, primary screen, biochemical, NADPH fluorescence (AID 623).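 Further: fluorescence intensity change per second fitted from 20 to 320 s.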 The note with it: Recombinant KvBeta, NADPH fluorescence decrease slope, 10 min; at 10 µM; stronger effect = lower value.
The target of assay [6] is Muscarinic acetylcholine receptor M4 (Homo sapiens) (UniProt P08173). In words: compounds altering M4/GIRK thallium flux, either direction, primary screen, M4 allosteric agonist project, cell-based, HEK293 M4/GIRK, BTC-AM (AID 625;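 active means fluorescence slope after compound addition differing from the mean of all tested samples at 99.7% confidence, mostly higher but some lower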;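 further: thallium influx through GIRK channels coupled to M4 in HEK293 cells with BTC-AM dye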). The note with it: at 10 µM, actives lie on both sides. The procedure, abridged: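 Material: M4/GIRK1/GIRK2 stable HEK293 cell line. Medium: pH 7.3 thallium assay buffer. Dosing: single compound concentration, 10 µM final. Schedule: 1 h dye loading, 2 min kinetic read. Measured by: kinetic fluorescence with BTC-AM dye. Read-out: post-addition slope, 15–24 s, of baseline-normalized fluorescence. Benchmarks: carbachol and DMSO controls.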

Assay [7] in a line: inhibitors of Sendai virus-induced IRF3 signaling, primary screen, TLR/RLR signaling modifier project, cell-based, Sendai virus stimulus, luciferase, 10K MLSCN set (AID 602276;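 active means inhibition at or above 50% at 10 µM; inactive means inhibition below 50%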;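 further: firefly luciferase from ISG56 promoter only with Renilla not read in this screen; 0% = Sendai virus plus DMSO and 100% = medium plus DMSO without virus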). The note with it: HEK293 RL24 IRF3 luciferase reporter, at 10 µM, stronger effect = higher value. On the technique in general: Reporter assays use an easily measured gene product as a stand-in for the process of interest.

The nature of assay [8]: inhibitors of poly I:C-induced TLR3 signaling, primary screen, cell-based, poly I:C stimulus, luciferase, 10K MLSCN set (AID 602277;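 active means inhibition of the reporter signal at or above 50%; inactive means inhibition below 50%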). To be noted: HEK293-TLR3 RL24 IRF3 luciferase reporter, at 10 µM, stronger effect = higher value.

Chain of Voltage-gated potassium channel subunit beta-2 (Rattus norvegicus) (P62483 whole entry, looked up): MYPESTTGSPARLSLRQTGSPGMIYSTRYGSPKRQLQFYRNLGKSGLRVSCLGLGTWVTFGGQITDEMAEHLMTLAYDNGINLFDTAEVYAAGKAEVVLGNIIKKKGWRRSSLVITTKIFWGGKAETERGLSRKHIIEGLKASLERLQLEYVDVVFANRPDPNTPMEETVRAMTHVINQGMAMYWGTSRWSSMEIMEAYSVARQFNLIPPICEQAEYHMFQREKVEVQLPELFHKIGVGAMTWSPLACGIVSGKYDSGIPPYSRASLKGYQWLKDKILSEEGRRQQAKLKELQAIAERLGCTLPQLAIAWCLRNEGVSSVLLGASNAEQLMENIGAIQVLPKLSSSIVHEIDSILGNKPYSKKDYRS
Chain of Muscarinic acetylcholine receptor M4 (Homo sapiens) (P08173 whole entry, looked up): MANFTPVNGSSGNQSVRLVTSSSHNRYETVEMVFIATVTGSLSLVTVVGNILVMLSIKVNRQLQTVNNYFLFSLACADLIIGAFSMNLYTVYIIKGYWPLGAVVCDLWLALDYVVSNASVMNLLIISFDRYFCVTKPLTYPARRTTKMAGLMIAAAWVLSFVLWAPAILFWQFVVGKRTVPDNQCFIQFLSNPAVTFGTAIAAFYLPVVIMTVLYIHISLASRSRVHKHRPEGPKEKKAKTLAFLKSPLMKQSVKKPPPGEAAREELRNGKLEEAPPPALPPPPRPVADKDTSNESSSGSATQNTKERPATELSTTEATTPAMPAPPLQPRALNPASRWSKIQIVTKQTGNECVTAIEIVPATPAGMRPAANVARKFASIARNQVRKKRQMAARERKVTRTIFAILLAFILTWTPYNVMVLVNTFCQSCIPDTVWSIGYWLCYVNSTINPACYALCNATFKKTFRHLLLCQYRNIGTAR

Broadly, the inhibition is the drop in the measured response relative to a control, in per cent. As for `COc1ccc(-c2nn3c(-c4ccncc4)nnc3s2)cc1OC`, in assay [1], the cell count turned out to be 562. The inhibition was 5.4% (inactive) in assay [1], 24.6% (inactive) in assay [3], 19.4% (inactive) in assay [7] and 24.2% (inactive) in assay [8]. Besides, in assay [2], the inhibition of aggregation was -7.4% (inactive). Also, the nuclei count is 90.8% in assay [2] and 105% in assay [3]. In addition, the fluorescence slope in assay [4] is -0.42 (inactive); in assay [6], 0.00419 (inactive). For the same compound, in assay [5], the NADPH fluorescence slope was -0.000356 (inactive).
In the case of `CCOC(=O)c1[nH]c(C)c(C(=O)Nc2ccccc2F)c1C`, the cell count in assay [1] came to 637. For the same compound, the inhibition in assay [1] was -9.7% (inactive); in assay [3], 11.3% (inactive); in assay [7] it was 27.9% (inactive); in assay [8] it was -0.299% (inactive). Also, in assay [2], the inhibition of aggregation was -35.4% (inactive). The nuclei count in assay [2] came out at 48.5%; in assay [3], 94.5%. Also, the fluorescence slope was -0.435 (inactive) in assay [4] and 0.00822 (inactive) in assay [6]. Moreover, the NADPH fluorescence slope in assay [5] is 2.7e-05 (inactive).
On to `COc1cccc2cc(C(=O)N3CCN(C45CC6CC(CC(C6)C4)C5)CC3)c(=O)oc12`, for which, in assay [1], the cell count is 213. Further, the inhibition is 9.1% (inactive) in assay [1], 43.8% (inactive) in assay [3], 5.81% (inactive) in assay [7] and 21.6% (inactive) in assay [8]. In assay [2], the inhibition of aggregation was 17.3% (inactive). In addition, the nuclei count in assay [2] came to 71.5%; in assay [3], 85.2%. Besides, the fluorescence slope in assay [4] is -0.443 (inactive); in assay [6], 0.00456 (inactive). Moreover, in assay [5], the NADPH fluorescence slope is 2.5e-05 (inactive).
For `COc1cc2c(OC)cccc2cc1C(=O)O`, the cell count in assay [1] worked out at 383. In addition, the inhibition was -1.9% (inactive) in assay [1], -12.2% (inactive) in assay [3], 18.2% (inactive) in assay [7] and 8.81% (inactive) in assay [8]. For the same compound, the inhibition of aggregation in assay [2] is -13.5% (inactive). The values for the nuclei count in assay [2] and in assay [3] were 102% and 92.7%, respectively. Further, the fluorescence slope in assay [4] was -0.429 (inactive); in assay [6] it was 0.0045 (inactive). Moreover, the NADPH fluorescence slope in assay [5] is -5.9e-06 (inactive).
For `CCCn1c(NCc2ccc3c(c2)OCO3)nc2ccccc21`, the cell count in assay [1] stood at 650. The inhibition in assay [1] is -6.8% (inactive); in assay [3] it was 32% (inactive); in assay [7], -9.91% (inactive); in assay [8], -7.89% (inactive). In addition, the inhibition of aggregation in assay [2] is 2.4% (inactive). Further, the nuclei count in assay [2] was found to be 97.6%; in assay [3], 93.5%. In addition, the fluorescence slope in assay [4] is -0.537 (inactive); in assay [6], 0.00348 (inactive). In assay [5], the NADPH fluorescence slope is -5.7e-05 (inactive).
Regarding `CC(C)Oc1ccc(C2C(C(=O)c3ccco3)=C(O)C(=O)N2CCCN(C)C)cc1` (centres undefined), in assay [1], the cell count was found to be 694. Besides, the inhibition in assay [1] is -5.2% (inactive); in assay [3] it was -16.4% (inactive); in assay [7], 13.1% (inactive); in assay [8], 8.15% (inactive). In assay [2], the inhibition of aggregation was 17.7% (inactive). For the same compound, the nuclei count is 80.9% in assay [2] and 112% in assay [3]. Further, the fluorescence slope in assay [4] is -0.476 (inactive); in assay [6], 0.00376 (inactive). Besides, the NADPH fluorescence slope in assay [5] is -0.000237 (inactive).
As for `CCCCC(CC)C(=O)Nc1ccc(Cl)cn1` (centres undefined), in assay [1], the cell count was found to be 461. Moreover, the inhibition in assay [1] was 8.5% (inactive); in assay [3], -29.4% (inactive); in assay [7] it was 13.3% (inactive); in assay [8], 17.2% (inactive). In addition, in assay [2], the inhibition of aggregation was 4.5% (inactive). The nuclei count was found to be 102% in assay [2] and 117% in assay [3]. Further, the fluorescence slope in assay [4] is -0.377 (inactive); in assay [6], 0.00769 (inactive). Besides, the NADPH fluorescence slope in assay [5] was -7.8e-05 (inactive).
For the compound `Cc1ccc(-c2nnn(CC(=O)N(CC(=O)NCC3CCCO3)c3ccccc3)n2)o1` (centres undefined), the cell count in assay [1] was found to be 618. Besides, the inhibition is -3.6% (inactive) in assay [1], -161% (inactive) in assay [3], 1.41% (inactive) in assay [7] and 5.51% (inactive) in assay [8]. Further, the inhibition of aggregation in assay [2] is -12.2% (inactive). In addition, the values for the nuclei count in assay [2] and in assay [3] were 85.7% and 106%, respectively. The figures for the fluorescence slope in assay [4] and in assay [6] were -0.584 (inactive) and 0.00876 (inactive), respectively. The NADPH fluorescence slope in assay [5] is -1.6e-05 (inactive).
In the case of `CCCN(CCC)CCNC(=O)C(NS(=O)(=O)c1ccc2c(c1)CCC(=O)N2)c1ccccc1` (centres undefined), the cell count in assay [1] was found to be 524. The inhibition in assay [1] was 0.7% (inactive); in assay [3], -17.1% (inactive); in assay [7] it was 8.32% (inactive); in assay [8] it was 24.9% (inactive). The inhibition of aggregation in assay [2] is -8.1% (inactive). In addition, the nuclei count is 98.1% in assay [2] and 112% in assay [3]. In addition, the fluorescence slope in assay [4] was -0.555 (inactive); in assay [6], 0.00588 (inactive). The NADPH fluorescence slope in assay [5] is -5e-05 (inactive).
In the case of `O=C(Nc1nc2ccc(S(=O)(=O)N3CCCC3)cc2s1)C1CCCO1` (centres undefined), the cell count in assay [1] was determined as 504. Further, the inhibition is -12.6% (inactive) in assay [1], 28.1% (inactive) in assay [3], 14.9% (inactive) in assay [7] and 15.2% (inactive) in assay [8]. Moreover, in assay [2], the inhibition of aggregation was -7.9% (inactive). Also, the nuclei count in assay [2] turned out to be 55.6%; in assay [3], 93.1%. Also, the results for the fluorescence slope in assay [4] and in assay [6] were -0.455 (inactive) and 0.00425 (inactive), respectively. Moreover, the NADPH fluorescence slope in assay [5] was -4.6e-05 (inactive).
In the case of `CNC(=O)c1c(O)c2cccc3c2n(c1=O)CC3`, the cell count in assay [1] stood at 446. Further, the inhibition is -8.8% (inactive) in assay [1], -60.1% (inactive) in assay [3], 1.98% (inactive) in assay [7] and -8.91% (inactive) in assay [8]. Further, the inhibition of aggregation in assay [2] is -3.8% (inactive). Also, the nuclei count in assay [2] amounted to 57%; in assay [3], 99%. The fluorescence slope in assay [4] is -0.545 (inactive); in assay [6], 0.00595 (inactive). Besides, the NADPH fluorescence slope in assay [5] is -5.3e-05 (inactive).
As for `COc1ccc(OC(C)C(=O)N2CCN(c3ccccn3)CC2)cc1` (centres undefined), in assay [1], the cell count was found to be 395. For the same compound, the inhibition was 7.5% (inactive) in assay [1], -90.1% (inactive) in assay [3], 21.5% (inactive) in assay [7] and 18% (inactive) in assay [8]. The inhibition of aggregation in assay [2] is 3% (inactive). The figures for the nuclei count in assay [2] and in assay [3] were 103% and 115%, respectively. Further, the fluorescence slope is -0.447 (inactive) in assay [4] and 0.0048 (inactive) in assay [6]. For the same compound, in assay [5], the NADPH fluorescence slope was -3.5e-05 (inactive).
As to `O=C(NCc1ccccc1)N1CCn2c(nc3ccccc32)C1`, the cell count in assay [1] is 555. Further, the inhibition in assay [1] was 2.5% (inactive); in assay [3] it was -13.3% (inactive); in assay [7], -0.797% (inactive); in assay [8] it was -7.43% (inactive). In addition, the inhibition of aggregation in assay [2] was 8.2% (inactive). For the same compound, the nuclei count in assay [2] came to 99.6%; in assay [3], 111%. In addition, the fluorescence slope in assay [4] is -0.413 (inactive); in assay [6] it was 0.00568 (inactive). Besides, the NADPH fluorescence slope in assay [5] is -2.6e-05 (inactive).
Regarding `COc1cc2c(cc1OC)C(c1cc(OC)c(OC)c(OC)c1)NCC2` (centres undefined), in assay [1], the cell count was 514. The inhibition was 1.8% (inactive) in assay [1], -28.8% (inactive) in assay [3], 15.4% (inactive) in assay [7] and 20.5% (inactive) in assay [8]. Also, the inhibition of aggregation in assay [2] is 10.4% (inactive). Also, the nuclei count in assay [2] amounted to 104%; in assay [3], 102%. For the same compound, the fluorescence slope in assay [4] is -0.546 (inactive); in assay [6] it was 0.00597 (inactive). Besides, the NADPH fluorescence slope in assay [5] was -2.1e-05 (inactive).
